In brackets after ≈: the same amount, converted by molar mass.
Key:
[1] = Selectivity index, ratio of IC50 for human THP1 cells to MIC for Mycobacterium tuberculosis; type: functional, THP-1
[2] = system: Mycobacterium tuberculosis; assay: Antitubercular activity against Mycobacterium tuberculosis H37Ra after 7 days; type: functional; details: 168 h
[3] = system: Mycobacterium tuberculosis; assay: Antitubercular activity against Mycobacterium tuberculosis H37Rv ATCC 25618 after 7 days; type: functional; details: 168 h
[4] = system: Mycobacterium tuberculosis; assay: Antitubercular activity against Mycobacterium tuberculosis H37Rv ATCC 25618 after 2 weeks; type: functional; details: 336 h
[5] = system: Mycobacterium tuberculosis; assay: Ratio of MBC to MIC for Mycobacterium tuberculosis H37Rv; type: functional
Outline: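 H37Rv MBC obtained by subculturing MIC-assay cultures onto drug-free solid medium and counting CFU. The ratio relates this MBC to the MIC for the same strain.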

[6] = system: Mycobacterium tuberculosis; assay: Antitubercular activity against drug-sensitive Mycobacterium tuberculosis by radiometric BACTEC460 method; type: functional

O[C@@H](CNCCNC[C@H](O)COC(c1ccco1)c1ccco1)COC(c1ccco1)c1ccco1
Ratio [1]: >10 | MIC [2]: 25 µM (≈ 12.5 µg/mL)

Cc1ccc(C(OC[C@@H](O)CNCCNC[C@H](O)COC(c2ccc(C)cc2)c2ccc(C)cc2)c2ccc(C)cc2)cc1
Ratio [1]: >10 | MIC [2]: 5.24 µM (≈ 3.13 µg/mL) | MIC [3]: 3.13 µg/mL | MBC [4]: 6.25 µg/mL (≈ 10.5 µM) | Ratio [5]: 2

O[C@H](CNCCNC[C@@H](O)COC(c1ccc(Br)cc1)c1ccc(Br)cc1)COC(c1ccc(Br)cc1)c1ccc(Br)cc1
Ratio [1]: >10 | MIC [2]: 7.34 µM (≈ 6.29 µg/mL)

CCOc1ccc(C(OC[C@@H](O)CNCCNC[C@H](O)COC(c2ccc(OCC)cc2)c2ccc(OCC)cc2)c2ccc(OCC)cc2)cc1
Ratio [1]: >10 | MIC [2]: 8.72 µM (≈ 6.25 µg/mL)

COCOc1ccc(C(OC[C@H](O)CNCCNC[C@@H](O)COC(c2ccc(OCOC)cc2)c2ccc(OCOC)cc2)c2ccc(OCOC)cc2)cc1
Ratio [1]: >10 | MIC [2]: 8 µM (≈ 6.25 µg/mL)

Cc1ccc(C(OC[C@H](O)CNCCNC[C@@H](O)COC(c2ccc(C)cc2)c2ccc(C)cc2)c2ccc(C)cc2)cc1
Ratio [1]: >10 | MIC [2]: 5.24 µM (≈ 3.13 µg/mL) | MIC [3]: 3.13 µg/mL | MBC [4]: 6.25 µg/mL (≈ 10.5 µM) | Ratio [5]: 2

COc1ccc(C(OC[C@@H](O)CNCCNC[C@H](O)COC(c2ccc(OC)cc2)c2ccc(OC)cc2)c2ccc(OC)cc2)cc1
Ratio [1]: >10 | MIC [2]: 4.73 µM (≈ 3.13 µg/mL) | MIC [3]: 3.13 µg/mL | MBC [4]: 25 µg/mL (≈ 37.8 µM) | Ratio [5]: 8

COCOc1ccc(C(OC[C@@H](O)CNCCNC[C@H](O)COC(c2ccc(OCOC)cc2)c2ccc(OCOC)cc2)c2ccc(OCOC)cc2)cc1
Ratio [1]: >10 | MIC [2]: 8 µM (≈ 6.25 µg/mL)

O[C@@H](CNCCNC[C@H](O)COC(c1ccc(Br)cc1)c1ccc(Br)cc1)COC(c1ccc(Br)cc1)c1ccc(Br)cc1
Ratio [1]: >10 | MIC [2]: 3.67 µM (≈ 3.14 µg/mL) | MIC [3]: 3.13 µg/mL | MBC [4]: 25 µg/mL (≈ 29.2 µM) | Ratio [5]: 8

CCOc1ccc(C(OC[C@H](O)CNCCNC[C@@H](O)COC(c2ccc(OCC)cc2)c2ccc(OCC)cc2)c2ccc(OCC)cc2)cc1
Ratio [1]: >10 | MIC [2]: 8.72 µM (≈ 6.25 µg/mL)

CC(C)(C)c1ccc(C(OC[C@H](O)CNCCNC[C@@H](O)COC(c2ccc(C(C)(C)C)cc2)c2ccc(C(C)(C)C)cc2)c2ccc(C(C)(C)C)cc2)cc1
Ratio [1]: >10 | MIC [2]: 32.7 µM (≈ 25 µg/mL)

O[C@H](CNCCNC[C@@H](O)COC(c1ccco1)c1ccco1)COC(c1ccco1)c1ccco1
Ratio [1]: >10 | MIC [2]: 50 µM (≈ 25 µg/mL)

Cc1ccc(C(OC[C@@H](O)CN2CCN(C[C@H](O)COC(c3ccc(C)cc3)c3ccc(C)cc3)CC2)c2ccc(C)cc2)cc1
Ratio [1]: >10 | MIC [2]: 40.1 µM (≈ 25 µg/mL)

O[C@@H](COC(c1ccc(Br)cc1)c1ccc(Br)cc1)CN1CCN(C[C@@H](O)COC(c2ccc(Br)cc2)c2ccc(Br)cc2)CC1
Ratio [1]: >10 | MIC [2]: 28.3 µM (≈ 25 µg/mL)

Cc1ccc(C(OC[C@H](O)CN2CCN(C[C@@H](O)COC(c3ccc(C)cc3)c3ccc(C)cc3)CC2)c2ccc(C)cc2)cc1
Ratio [1]: 12 | MIC [2]: 2.5 µM (≈ 1.56 µg/mL) | MIC [6]: 3.13 µg/mL (≈ 5.03 µM) | MIC [3]: 1.56 µg/mL | MBC [4]: 6.25 µg/mL (≈ 10 µM) | Ratio [5]: 4

Cc1ccc(C(OC[C@@H](O)CN2CCCN(C[C@H](O)COC(c3ccc(C)cc3)c3ccc(C)cc3)CC2)c2ccc(C)cc2)cc1
Ratio [1]: 30.77 | MIC [2]: 1.22 µM (≈ 0.777 µg/mL) | MIC [6]: 0.78 µg/mL (≈ 1.22 µM) | MIC [3]: 0.78 µg/mL | MBC [4]: 1.56 µg/mL (≈ 2.45 µM) | Ratio [5]: 2

CC(C)Oc1ccc(C(OC[C@@H](O)CNCCNC[C@H](O)COC(c2ccc(OC(C)C)cc2)c2ccc(OC(C)C)cc2)c2ccc(OC(C)C)cc2)cc1
Ratio [1]: >10 | MIC [2]: 16.2 µM (≈ 12.5 µg/mL)

O[C@H](COC(c1ccc(Br)cc1)c1ccc(Br)cc1)CN1CCN(C[C@H](O)COC(c2ccc(Br)cc2)c2ccc(Br)cc2)CC1
Ratio [1]: >10 | MIC [2]: 28.3 µM (≈ 25 µg/mL)

O[C@H](CNCCNC[C@@H](O)COC(c1cccs1)c1cccs1)COC(c1cccs1)c1cccs1
Ratio [1]: >10 | MIC [2]: 22.1 µM (≈ 12.5 µg/mL)

COc1ccc(C(OC[C@H](O)CNCCNC[C@@H](O)COC(c2ccc(OC)cc2)c2ccc(OC)cc2)c2ccc(OC)cc2)cc1
Ratio [1]: >10 | MIC [2]: 9.46 µM (≈ 6.25 µg/mL)

CC(C)Oc1ccc(C(OC[C@H](O)CNCCNC[C@@H](O)COC(c2ccc(OC(C)C)cc2)c2ccc(OC(C)C)cc2)c2ccc(OC(C)C)cc2)cc1
Ratio [1]: >10 | MIC [2]: 8.09 µM (≈ 6.25 µg/mL)

O[C@@H](CNCCNC[C@H](O)COC(c1cccs1)c1cccs1)COC(c1cccs1)c1cccs1
Ratio [1]: >10 | MIC [2]: 22.1 µM (≈ 12.5 µg/mL)

COc1ccc(C(OC[C@@H](O)CNCCNC[C@H](O)COC(c2ccc(OC)c(OC)c2)c2ccc(OC)c(OC)c2)c2ccc(OC)c(OC)c2)cc1OC
Ratio [1]: >10 | MIC [2]: 16 µM (≈ 12.5 µg/mL)

O[C@H](CNCCNC[C@@H](O)COC(c1ccc2c(c1)OCCO2)c1ccc2c(c1)OCCO2)COC(c1ccc2c(c1)OCCO2)c1ccc2c(c1)OCCO2
Ratio [1]: >10 | MIC [2]: 16.2 µM (≈ 12.5 µg/mL)

O[C@H](CNCCNC[C@@H](O)COC(c1ccc2c(c1)OCO2)c1ccc2c(c1)OCO2)COC(c1ccc2c(c1)OCO2)c1ccc2c(c1)OCO2
Ratio [1]: >10 | MIC [2]: 17.4 µM (≈ 12.5 µg/mL)

O[C@@H](CNCCNC[C@H](O)COC(c1ccc2c(c1)OCO2)c1ccc2c(c1)OCO2)COC(c1ccc2c(c1)OCO2)c1ccc2c(c1)OCO2
Ratio [1]: >10 | MIC [2]: 8.72 µM (≈ 6.25 µg/mL)

COc1ccc(C(OC[C@H](O)CNCCNC[C@@H](O)COC(c2ccc(OC)c(OC)c2OC)c2ccc(OC)c(OC)c2OC)c2ccc(OC)c(OC)c2OC)c(OC)c1OC
Ratio [1]: >10 | MIC [2]: 13.9 µM (≈ 12.5 µg/mL)

CC(C)(C)c1ccc(C(OC[C@@H](O)CNCCNC[C@H](O)COC(c2ccc(C(C)(C)C)cc2)c2ccc(C(C)(C)C)cc2)c2ccc(C(C)(C)C)cc2)cc1
Ratio [1]: >10 | MIC [2]: 16.3 µM (≈ 12.5 µg/mL)

Cc1ccc(C(OC[C@H](O)CN2CCCN(C[C@@H](O)COC(c3ccc(C)cc3)c3ccc(C)cc3)CC2)c2ccc(C)cc2)cc1
Ratio [1]: 26.92 | MIC [2]: 1.22 µM (≈ 0.777 µg/mL) | MIC [6]: 0.78 µg/mL (≈ 1.22 µM) | MIC [3]: 0.78 µg/mL | MBC [4]: 3.13 µg/mL (≈ 4.91 µM) | Ratio [5]: 4

CC[C@@H](CO)NCCN[C@@H](CC)CO [ETHAMBUTOL]
MIC [6]: 3.13 µg/mL (≈ 15.3 µM) | MIC [3]: 7.64 µM | MBC [4]: 3.13 µg/mL (≈ 15.3 µM)

— ChEMBL document CHEMBL1154196, “Synthesis and evaluation of (S,S)-N,N'-bis-[3-(2,2',6,6'-tetramethylbenzhydryloxy)-2-hydroxy-propyl]-ethylenediamine (S2824) analogs with anti-tuberculosis activity” (2009)
